# Reference: ChEMBL document CHEMBL1135780, “6-Chloro-3-alkylamino-4H-thieno[3,2-e]-1,2,4-thiadiazine 1,1-dioxide derivatives potently and selectively activate ATP sensitive potassium channels of pancreatic beta-cells” (J Med Chem, 2002)
# Legend:
# Rattus norvegicus [1] = species on record: Rattus norvegicus; assay: Inhibition of glucose-stimulated insulin release from Wistar rat islets; assay type: functional
# Method in brief: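 Isolated rat islets held overnight in RPMI, 10% FCS, 11 mM glucose, then 10 islets/well overnight in DMEM, 10% FCS, 3 mM glucose. Run like the βTC6 assay (60 min NN buffer preincubation, 3 h with 22 mM glucose and serial dilutions) without IBMX. Insulin by in-house ELISA.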
# Rattus norvegicus [2] = species on record: Rattus norvegicus; assay: Reduction in plasma insulin in 30 min post-injection in rat; assay type: functional; design: concentration or dose not given beside the values
# Method in brief: (§1)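 Postprandial male Sprague–Dawley rats, 280–320 g, under Hypnorm/Dormicum at 37 °C. 3 mg/kg iv bolus over 20 s via jugular cannula (0.3 mg/kg for one compound), dissolved in 0.15% NaOH and saline. Blood taken every 5–10 min from 15 min pre- to 30 min postinjection. Plasma insulin by ELISA, as % reduction from pre-dose level. 2–4 animals.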
# [3] = Oral bioavailability in rat (Sprague-Dawley); assay type: ADME, organism-based; conditions: Sprague-Dawley, in vivo
# Method in brief: (§2)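 Cassette dosing, two compounds per cassette, in Sprague–Dawley rats of about 180 g, n = 2. iv doses 0.5 or 0.89 mg/kg; oral doses 1.89 or 2.0 mg/kg. Vehicle 0.1 M potassium phosphate pH 8.0, or PEG 300 based. Heart-puncture sampling, one rat per point. Plasma levels by LC/MS/MS; noncompartmental analysis.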
# [4] = Half life after oral administration to Sprague-Dawley rats; assay type: ADME, organism-based; conditions: rat, in vivo; method in brief: as §2
# Rattus norvegicus [5] = species on record: Rattus norvegicus; assay: Maximum reduction in plasma insulin in rat; assay type: functional; method in brief: as §1
# [6] = target: T1, Sulfonylurea receptor 1, Kir6.2 (Homo sapiens, UniProt Q09428+Q14654); assay: Inhibition of [3H]glibenclamide binding to HEK293 cells co-expressing human Sulfonylurea receptor SUR1 and Inward rectifier K+ channel Kir6.2 at high affinity state with 2 mM MgATP; assay type: cell-based
# [7] = target: T1, Sulfonylurea receptor 1, Kir6.2; assay: Inhibition of [3H]glibenclamide binding to HEK293 cells co-expressing human Sulfonylurea receptor SUR1 and Inward rectifier K+ channel Kir6.2 at low affinity state with 2 mM MgATP; assay type: cell-based
# Rattus norvegicus [8] = species on record: Rattus norvegicus; assay: Maximum change in MAP in rat; assay type: functional
# Method in brief: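 Anaesthetized male Sprague–Dawley rats given 3 mg/kg iv bolus (0.3 mg/kg for one compound) in 0.15% NaOH/saline via jugular cannula. Maximal percent change in mean arterial pressure over 5 min after dosing; mean ± SEM, 2–4 animals.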
# Beta-TC6 [9] = assay: Ability to inhibit the release of insulin from the mouse beta-TC6 cell line; assay type: functional, cell-based
# Method in brief: (§3)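 βTC6 cells, 5 × 10⁴/well, grown 3 days in DMEM + 10% FCS, 11 mM glucose, 20 mM Hepes. Washed twice in NN buffer with 0.1% BSA, preincubated 60 min, then 3 h with 22 mM glucose, 0.1 mM IBMX and serial compound dilutions. Insulin in supernatant measured by in-house ELISA (guinea pig anti-insulin, rat insulin standard). Reference compound as positive control.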
# [10] = Changes in potassium fluxes assessed in the glucose responsive insulin-producing murine cell line beta-TC3; assay type: functional, cell-based, Mus musculus
# Method in brief: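 βTC3 membrane potential read as DiBAC4(3) fluorescence at 0.01, 0.1, 1, 10 and 100 µM, four wells each. Signal normalized to each well's initial value and expressed as fractional fluorescence change over 45 min incubation. EC50 from four-parameter nonlinear fit; mean ± SEM of at least three independent experiments.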
# Beta-TC6 [11] = assay: Percentage insulin release in vitro in beta-TC6 cells; assay type: functional; conditions: Mus musculus; method in brief: as §3
# Rattus norvegicus [12] = species on record: Rattus norvegicus; assay: Ability to relax phenylephrine-contracted rat aorta rings; assay type: functional
# [13] = system: βTC6 cells (Mus musculus); assay: Inhibition of glucose-stimulated insulin release from βTC6 cells
# [14] = Acid dissociation constant was determined; assay type: ADME
# Method in brief: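 Potentiometric titration from pH 2 to 10.5 in 80% MeOH cosolvent. Three titrations on the same sample, with 0.15 M KCl added before the second. psKa values extrapolated to 0% cosolvent by Yasuda–Shedlovsky.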
# [15] = target: T1, Sulfonylurea receptor 1, Kir6.2; assay: Inhibition of [3H]glibenclamide binding to HEK293 cells co-expressing human Sulfonylurea receptor SUR1 and Inward rectifier K+ channel Kir6.2 without ATP; assay type: cell-based
# Method in brief: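 Membranes from HEK293 cells stably expressing human SUR1/Kir6.2 (100 µg/mL protein) incubated 1 h at 37 °C with 1 nM [3H]glibenclamide in 30 mM HEPES pH 7.4, here without MgCl2 and ATP. Nonspecific binding with 10 µM glipizide. Rapid filtration, scintillation counting; IC50 by one- or two-site sigmoid nonlinear regression.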
# Rattus norvegicus [16] = species on record: Rattus norvegicus; assay: Effective concentration require for relaxation of rat aorta rings; assay type: functional
# Beta-TC6 [17] = assay: Maximum inhibition of glucose stimulated insulin release from mouse beta-TC6 cells at 10 uM in vitro.; assay type: functional
# T1 sequence (Q14654 whole entry): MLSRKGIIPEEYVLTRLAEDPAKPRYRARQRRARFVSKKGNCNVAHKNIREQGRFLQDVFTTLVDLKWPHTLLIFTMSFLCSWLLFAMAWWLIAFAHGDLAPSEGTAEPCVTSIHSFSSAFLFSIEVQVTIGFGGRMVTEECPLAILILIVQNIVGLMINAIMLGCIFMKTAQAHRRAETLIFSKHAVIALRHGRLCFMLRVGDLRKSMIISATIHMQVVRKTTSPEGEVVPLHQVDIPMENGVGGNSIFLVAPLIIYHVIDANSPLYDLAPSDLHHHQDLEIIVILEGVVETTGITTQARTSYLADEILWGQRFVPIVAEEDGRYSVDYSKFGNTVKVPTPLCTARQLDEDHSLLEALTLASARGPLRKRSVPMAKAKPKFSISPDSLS
# T1 sequence (Q09428 whole entry): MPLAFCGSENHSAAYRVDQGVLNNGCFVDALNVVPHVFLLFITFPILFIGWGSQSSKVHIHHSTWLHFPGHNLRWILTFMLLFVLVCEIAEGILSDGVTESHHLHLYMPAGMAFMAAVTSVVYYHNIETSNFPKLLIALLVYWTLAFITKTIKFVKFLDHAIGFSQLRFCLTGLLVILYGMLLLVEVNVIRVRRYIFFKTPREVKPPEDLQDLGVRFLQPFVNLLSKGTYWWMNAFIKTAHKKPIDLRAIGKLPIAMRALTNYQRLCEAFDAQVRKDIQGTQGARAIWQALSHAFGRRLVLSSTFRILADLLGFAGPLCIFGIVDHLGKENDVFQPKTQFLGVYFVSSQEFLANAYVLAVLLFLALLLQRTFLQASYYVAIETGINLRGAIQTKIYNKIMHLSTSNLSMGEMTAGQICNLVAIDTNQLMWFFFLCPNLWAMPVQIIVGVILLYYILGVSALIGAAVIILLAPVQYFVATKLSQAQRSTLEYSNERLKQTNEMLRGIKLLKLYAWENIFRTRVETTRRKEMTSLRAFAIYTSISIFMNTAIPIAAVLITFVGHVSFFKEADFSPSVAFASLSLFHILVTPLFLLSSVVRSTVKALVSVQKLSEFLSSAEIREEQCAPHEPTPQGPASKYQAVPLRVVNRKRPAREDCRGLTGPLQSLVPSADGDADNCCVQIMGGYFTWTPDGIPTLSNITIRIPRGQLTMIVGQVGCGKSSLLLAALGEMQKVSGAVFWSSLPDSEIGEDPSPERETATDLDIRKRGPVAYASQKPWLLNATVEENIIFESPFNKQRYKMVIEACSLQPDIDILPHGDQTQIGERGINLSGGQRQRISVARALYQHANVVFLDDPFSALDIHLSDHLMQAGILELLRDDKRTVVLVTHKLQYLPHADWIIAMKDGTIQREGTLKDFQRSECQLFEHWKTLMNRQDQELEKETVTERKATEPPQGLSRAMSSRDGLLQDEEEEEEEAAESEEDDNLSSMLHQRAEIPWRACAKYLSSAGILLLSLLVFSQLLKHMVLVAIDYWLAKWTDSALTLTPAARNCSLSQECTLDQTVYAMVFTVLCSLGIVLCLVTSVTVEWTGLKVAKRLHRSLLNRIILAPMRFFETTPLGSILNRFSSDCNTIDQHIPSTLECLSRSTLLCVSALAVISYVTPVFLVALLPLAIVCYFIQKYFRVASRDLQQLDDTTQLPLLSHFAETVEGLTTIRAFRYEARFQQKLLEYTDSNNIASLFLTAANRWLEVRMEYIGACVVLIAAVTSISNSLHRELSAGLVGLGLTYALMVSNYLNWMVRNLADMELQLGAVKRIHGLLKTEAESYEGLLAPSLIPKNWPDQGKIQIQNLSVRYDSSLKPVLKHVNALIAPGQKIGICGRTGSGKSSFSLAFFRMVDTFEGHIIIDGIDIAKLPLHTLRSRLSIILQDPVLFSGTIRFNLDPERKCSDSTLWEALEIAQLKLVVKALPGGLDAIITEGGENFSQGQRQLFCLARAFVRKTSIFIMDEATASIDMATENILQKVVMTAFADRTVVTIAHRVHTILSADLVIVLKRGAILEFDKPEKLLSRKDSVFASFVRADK
SMILES,IC50 (Rattus norvegicus [1]) [µM],Reduction (Rattus norvegicus [2]) [%],bioavailability [3] [%],half-life [4] [h],Reduction (Rattus norvegicus [5]) [%],IC50 [6] [µM],IC50 [7] [µM],Change (Rattus norvegicus [8]) [%],IC50 (Beta-TC6 [9]) [µM],EC50 [10] [µM],Emax (Beta-TC6 [11]) [%],EC50 (Rattus norvegicus [12]) [µM],Emax [13] [%],pKa [14],IC50 [15] [µM],EC50 (Rattus norvegicus [16]) [µM],Emax at 10 µM (Beta-TC6 [17]) [%]
CC[C@@H](C)NC1=NS(=O)(=O)c2sc(Cl)cc2N1,0.06,94,90,2.72,97,0.64,224,-17,0.24,0.3,82,70,82,8.54,487,,
CNC1=NS(=O)(=O)c2sc(Cl)cc2N1,,,,,,,,,21.2,> 100,,17.3,,,,17.3,35
